{"source": "ChEMBL document CHEMBL1123757", "about": "“Selective thromboxane synthetase inhibitors and antihypertensive agents. New derivatives of 4-hydrazino-5H-pyridazino[4,5-b]indole, 4-hydrazinopyridazino[4,5-a]indole, and related compounds” (J Med Chem, 1987)", "key": {"Rattus norvegicus [1]": {"system": "Rattus norvegicus", "assay": "Antihypertensive activity in spontaneously hypertensive rats (SHR) measured by percentage fall in arterial pressure (AP) at 1 mg/kg administered intraperitoneally at 5 h;No significance significance", "assay_type": "functional, organism-based", "set-up": "dose 1 mg/kg", "settings": "Artery", "summary_of_the_method": "(§1)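 Unanesthetized Okamoto-strain SHR, male and female, 8 weeks old, 300–350 g, systolic pressure ≥190 mmHg, heart rate 400–650 beats/min; five animals per dose. Given ip at 2.5 mL/kg, dissolved or suspended in normal saline or saline with 0.2% (carboxymethyl)cellulose and 1.0% Tween 80. Tail AP and CR recorded by mechanical transduction at set times; reported as percentage fall from control.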"}, "Rattus norvegicus [2]": {"system": "Rattus norvegicus", "assay": "Antihypertensive activity in spontaneously hypertensive rats (SHR) measured by percentage fall in cardiac rhythm (CR) at 1 mg/kg administered intraperitoneally at 24 h;No significance", "assay_type": "functional, organism-based", "set-up": "dose 1 mg/kg", "settings": "Heart", "summary_of_the_method": "as §1"}, "Cavia porcellus [3]": {"system": "Cavia porcellus", "assay": "Ex vivo inhibition of platelet aggregation induced by AA at 50 mg/kg; No significance", "assay_type": "functional, organism-based", "set-up": "dose 50 mg/kg", "summary_of_the_method": "(§2)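 Fasted male or female guinea pigs (250–300 g, five per group) dosed orally in normal saline or saline with 0.2% (carboxymethyl)cellulose/1.0% Tween 80; controls given vehicle. Under ether, cardiac blood collected into 3.8% citrate. PRP adjusted to […] and aggregation induced by ADP (second wave) or AA, read by absorbance aggregometry. PGE2 and TXB2 measured by RIA.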"}, "Cavia porcellus [4]": {"system": "Cavia porcellus", "assay": "Ex vivo inhibition of platelet aggregation induced by ADP-II at 50 mg/kg; No significance", "assay_type": "functional, organism-based", "set-up": "dose 50 mg/kg", "summary_of_the_method": "as §2"}, "Cavia porcellus [5]": {"system": "Cavia porcellus", "assay": "Ex vivo inhibition of platelet aggregation induced by AA at 30 mg/kg; No significance", "assay_type": "functional, organism-based", "set-up": "dose 30 mg/kg", "summary_of_the_method": "as §2"}, "Rattus norvegicus [6]": {"system": "Rattus norvegicus", "assay": "Percent increase in cardiac rhythm, directly measured on carotid (iv on the jugular vein) of spontaneously hypertensive rats at 1 mg/kg after 240 minutes;No significance", "assay_type": "functional, organism-based", "set-up": "dose 1 mg/kg", "settings": "Heart", "summary_of_the_method": "(§3)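 Anesthetized (sodium pentobarbital, 70 mg/kg) male and female Okamoto SHR, 8 weeks old, 300–350 g. Given iv into the jugular vein in normal saline. Arterial pressure and cardiac rhythm are recorded directly from the carotid by polygraph at set times after dosing. Each is expressed as percent change from the pre-dose control value.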"}, "Rattus norvegicus [7]": {"system": "Rattus norvegicus", "assay": "Antihypertensive activity in spontaneously hypertensive rats (SHR) measured by percentage fall in arterial pressure (AP) at 1 mg/kg administered intraperitoneally at 24 h;No significance", "assay_type": "functional, organism-based", "set-up": "dose 1 mg/kg", "settings": "Artery", "summary_of_the_method": "as §1"}, "Rattus norvegicus [8]": {"system": "Rattus norvegicus", "assay": "Antihypertensive activity in spontaneously hypertensive rats (SHR) measured by percentage fall in cardiac rhythm (CR) at 25 mg/kg administered intraperitoneally at 24 h;No significance", "assay_type": "functional, organism-based", "set-up": "dose 25 mg/kg", "settings": "Heart", "summary_of_the_method": "as §1"}, "Rattus norvegicus [9]": {"system": "Rattus norvegicus", "assay": "Percent increase in cardiac rhythm, directly measured on carotid (iv on the jugular vein) of spontaneously hypertensive rats at 1 mg/kg after 5 minutes;No significance", "assay_type": "functional, organism-based", "set-up": "dose 1 mg/kg", "settings": "Heart", "summary_of_the_method": "as §3"}, "Cavia porcellus [10]": {"system": "Cavia porcellus", "assay": "Ex vivo inhibition of platelet aggregation induced by ADP-II at 30 mg/kg; No significance", "assay_type": "functional, organism-based", "set-up": "dose 30 mg/kg", "summary_of_the_method": "as §2"}, "Rattus norvegicus [11]": {"system": "Rattus norvegicus", "assay": "Percent increase in cardiac rhythm, directly measured on carotid (iv on the jugular vein) of spontaneously hypertensive rats at 1 mg/kg after 180 minutes;No significance", "assay_type": "functional, organism-based", "set-up": "dose 1 mg/kg", "settings": "Heart", "summary_of_the_method": "as §3"}, "[12]": {"target": "T1, Thromboxane-A synthase (Homo sapiens) (UniProt P24557)", "T1 sequence (whole entry)": "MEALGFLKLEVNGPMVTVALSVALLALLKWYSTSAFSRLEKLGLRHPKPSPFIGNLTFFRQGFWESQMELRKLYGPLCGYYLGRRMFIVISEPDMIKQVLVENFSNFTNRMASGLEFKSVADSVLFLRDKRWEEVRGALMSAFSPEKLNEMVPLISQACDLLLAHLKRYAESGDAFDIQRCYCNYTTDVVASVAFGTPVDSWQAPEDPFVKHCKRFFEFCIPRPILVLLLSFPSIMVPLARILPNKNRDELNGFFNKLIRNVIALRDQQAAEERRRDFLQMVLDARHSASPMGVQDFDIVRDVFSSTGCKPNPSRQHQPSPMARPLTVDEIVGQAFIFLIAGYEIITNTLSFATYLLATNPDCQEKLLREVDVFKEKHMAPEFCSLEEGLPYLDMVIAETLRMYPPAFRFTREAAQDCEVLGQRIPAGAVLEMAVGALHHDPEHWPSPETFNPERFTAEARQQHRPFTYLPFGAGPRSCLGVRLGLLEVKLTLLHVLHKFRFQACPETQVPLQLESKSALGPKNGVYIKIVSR", "assay": "Effect on thromboxane synthetase activity on in vitro platelet aggregation induced by AA at 10e -5 M expressed as percent […] in TXB2", "assay_type": "functional", "summary_of_the_method": "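Human citrated PRP adjusted to 200 000 […], compound at 10^-5 M final in saline/10% ethylene glycol, incubated at 37 °C. Aggregation induced with arachidonic acid 0.6 mM and read by Born absorbance aggregometry. PGE2 and TXB2 in the aggregated samples measured by radioimmunoassay. n = 5.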"}, "Rattus norvegicus [13]": {"system": "Rattus norvegicus", "assay": "Antihypertensive activity in spontaneously hypertensive rats (SHR) measured by percentage fall in cardiac rhythm (CR) at 25 mg/kg administered perorally at 24 h;No significance", "assay_type": "functional, organism-based", "set-up": "dose 25 mg/kg", "settings": "Heart", "summary_of_the_method": "(§4)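 Conscious SHR (Okamoto strain), 8 weeks old, male and female, 300–350 g, systolic BP ≥190 mmHg, CR 400–650 beats/min. Given ip or po at 2.5 mL/kg in normal saline or saline with 0.2% (carboxymethyl)cellulose and 1.0% Tween 80. Tail AP and CR recorded by mechanical transduction at 1, 3, 5 and 24 h, five animals per dose. Effect expressed as % fall versus control.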"}, "Rattus norvegicus [14]": {"system": "Rattus norvegicus", "assay": "Antihypertensive activity in spontaneously hypertensive rats (SHR) measured by percentage fall in cardiac rhythm (CR) at 25 mg/kg administered perorally at 1 h;No significance", "assay_type": "functional, organism-based", "set-up": "dose 25 mg/kg", "settings": "Heart", "summary_of_the_method": "as §4"}, "Rattus norvegicus [15]": {"system": "Rattus norvegicus", "assay": "Antihypertensive activity in spontaneously hypertensive rats (SHR) measured by percentage fall in cardiac rhythm (CR) at 1 mg/kg administered intraperitoneally at 5 h;No significance", "assay_type": "functional, organism-based", "set-up": "dose 1 mg/kg", "settings": "Heart", "summary_of_the_method": "as §1"}, "Rattus norvegicus [16]": {"system": "Rattus norvegicus", "assay": "Percent increase in cardiac rhythm, directly measured on carotid (iv on the jugular vein) of spontaneously hypertensive rats at 1 mg/kg after 75 minutes;No significance", "assay_type": "functional, organism-based", "set-up": "dose 1 mg/kg", "settings": "Heart", "summary_of_the_method": "as §3"}, "Rattus norvegicus [17]": {"system": "Rattus norvegicus", "assay": "Percent increase in cardiac rhythm, directly measured on carotid (iv on the jugular vein) of spontaneously hypertensive rats at 1 mg/kg after 120 minutes;No significance", "assay_type": "functional, organism-based", "set-up": "dose 1 mg/kg", "settings": "Heart", "summary_of_the_method": "as §3"}}}
{"smiles": "COc1ccc2[nH]c3c(NN)nncc3c2c1", "values": [{"measurement": "Decrease in AP", "setting": "Rattus norvegicus [1]", "result": "No significant values"}, {"measurement": "Decrease in AP", "setting": "Rattus norvegicus [2]", "result": "No significant values"}, {"measurement": "inhibition", "setting": "Cavia porcellus [3]", "result": "No significant values"}, {"measurement": "inhibition", "setting": "Cavia porcellus [4]", "result": "No significant values"}, {"measurement": "inhibition", "setting": "Cavia porcellus [5]", "result": "No significant values"}, {"measurement": "Increase", "setting": "Rattus norvegicus [6]", "result": "No significant values"}, {"measurement": "Decrease in AP", "setting": "Rattus norvegicus [7]", "result": "No significant values"}, {"measurement": "Decrease in CR", "setting": "Rattus norvegicus [8]", "result": "No significant values"}, {"measurement": "Increase", "setting": "Rattus norvegicus [9]", "result": "No significant values"}, {"measurement": "inhibition", "setting": "Cavia porcellus [10]", "result": "No significant values"}, {"measurement": "Increase", "setting": "Rattus norvegicus [11]", "result": "No significant values"}, {"measurement": "inhibition", "setting": "[12]", "result": 40, "unit": "%"}, {"measurement": "Decrease in CR", "setting": "Rattus norvegicus [13]", "result": "No significant values"}, {"measurement": "Decrease in CR", "setting": "Rattus norvegicus [14]", "result": "No significant values"}, {"measurement": "Decrease in CR", "setting": "Rattus norvegicus [15]", "result": "No significant values"}, {"measurement": "Increase", "setting": "Rattus norvegicus [16]", "result": "No significant values"}, {"measurement": "Increase", "setting": "Rattus norvegicus [17]", "result": "No significant values"}]}
